Structures are written as SMILES.

The values that follow come from article PMC5797940 (Nature, 2013).

One test has as its system FRα. As to conditions: O4 replaced by an amino group; cited from earlier work.
Another test has as its system reduced folate carrier. The settings on record: folate-binding affinity of reduced folate carrier; cited from earlier work.
For a further test, the target named is human FRα (Homo sapiens, UniProt P15328). Nature of the test: saturation radioligand-binding assay with [^3H]-folic acid, wild-type FRα–Fc. The settings on record: fully glycosylated FRα–Fc.
The subject of test [1] is FRα Y175, K136 and R106 alanine mutants. The experiment in a line: saturation radioligand-binding assay, FRα Y175, K136 and R106 mutants. More on the design: species or system human. The settings on record: mutations of Y175, K136 and R106 (bond lengths ≥3.1 Å). The essentials: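 Human FRα alanine mutants made by site-directed mutagenesis, expressed as Fc fusions in transiently transfected HEK293 cells and Ni-NTA purified. 40 nM protein captured on protein G wells (25 mM Tris pH 8.0, 150 mM NaCl, 0.1% Triton X-100) for 40 min. Ligand stripped at pH 3.5 for 1 min. Then 40 min with varied [³H]-folic acid, two washes, scintillation counting. Kd by nonlinear regression, as fold versus wild type.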

Chain of human FRα (P15328 23-234): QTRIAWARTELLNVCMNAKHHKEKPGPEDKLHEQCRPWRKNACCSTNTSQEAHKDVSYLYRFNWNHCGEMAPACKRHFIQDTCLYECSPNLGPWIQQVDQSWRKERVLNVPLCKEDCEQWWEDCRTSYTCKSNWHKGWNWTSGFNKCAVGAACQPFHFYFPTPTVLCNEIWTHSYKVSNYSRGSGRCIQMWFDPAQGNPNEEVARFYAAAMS

With `Nc1nc(N)c2nc(CNc3ccc(C(=O)N[C@@H](CCC(=O)O)C(=O)O)cc3)cnc2n1` [aminopterin], the “affinity for FRα compared with folic acid” value in the test on FRα was “reduced affinity”. For orientation: Km means the concentration of substrate that gives half-maximal velocity. Take `Nc1nc(=O)c2nc(CNc3ccc(C(=O)N[C@@H](CCC(=O)O)C(=O)O)cc3)cnc2[nH]1` [folate]: in the test with reduced folate carrier, the Km was 1 to 10 µM. In the case of `Nc1nc(=O)c2nc(CNc3ccc(C(=O)N[C@@H](CCC(=O)O)C(=O)O)cc3)cnc2[nH]1` [folic acid], on human FRα, the “folic acid-binding affinity compared with the deglycosylated protein” value is on record as “similar”. Also, the “effect of the mutation on folic acid binding” value in test [1] is given as “little effect”. With `CN(Cc1cnc2nc(N)nc(N)c2n1)c1ccc(C(=O)N[C@@H](CCC(=O)O)C(=O)O)cc1` [methotrexate], the “affinity for FRα compared with folic acid” value in the test with FRα is reported as “reduced affinity”.
